In brackets after ≈: the same amount, converted by molar mass.
How the values were obtained:
Type in all cases: functional
[1] = test system: Staphylococcus aureus; test: Minimum inhibitory concentration against Staphylococcus aureus H-228; details: Staphylococcus aureus; read-out: MIC
Procedure, shortened: (§1)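 Standard microdilution method against a panel of five Gram-negative and five Gram-positive bacterial strains. The MIC (µg/mL) was recorded for each strain.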

[2] = test system: Klebsiella pneumoniae; test: Minimum inhibitory concentration against Klebsiella pneumoniae MGH-2; details: Klebsiella pneumoniae; read-out: MIC; procedure, shortened: as §1
[3] = test system: Pseudomonas aeruginosa; test: Minimum inhibitory concentration against Pseudomonas aeruginosa UI-18; details: Pseudomonas aeruginosa; read-out: MIC; procedure, shortened: as §1
[4] = test system: Streptococcus pneumoniae; test: Minimum inhibitory concentration against Streptococcus pneumoniae SV-1; details: Streptococcus pneumoniae; read-out: MIC; procedure, shortened: as §1
[5] = test system: Enterococcus faecalis; test: Minimum inhibitory concentration against […] MGH-2; details: Enterococcus faecalis; read-out: MIC; procedure, shortened: as §1
[6] = test system: Staphylococcus aureus; test: Minimum inhibitory concentration against Staphylococcus aureus UC-76; details: Staphylococcus aureus; read-out: MIC; procedure, shortened: as §1
[7] = test system: Escherichia coli; test: Minimum inhibitory concentration against Escherichia coli Vogel; details: Escherichia coli; read-out: MIC; procedure, shortened: as §1
[8] = test system: Streptococcus pyogenes; test: Minimum inhibitory concentration against Streptococcus pyogenes C-203; details: Streptococcus pyogenes; read-out: MIC; procedure, shortened: as §1
[9] = test system: Providencia rettgeri; test: Minimum inhibitory concentration against Providencia rettgeri M-1771; details: Providencia rettgeri; read-out: MIC; procedure, shortened: as §1
[10] = test system: Enterobacter cloacae; test: Minimum inhibitory concentration against […] MA-2646; details: Enterobacter cloacae; read-out: MIC; procedure, shortened: as §1

Row | Structure (SMILES) | MIC [1] [mg/L] | MIC [2] [mg/L] | MIC [3] [mg/L] | MIC [4] [mg/L] | MIC [5] [mg/L] | MIC [6] [mg/L] | MIC [7] [mg/L] | MIC [8] [mg/L] | MIC [9] [mg/L] | MIC [10] [mg/L]
1 | COC(=O)c1ccc(C2CN(c3nc4c(cc3F)c(=O)c(C(=O)O)cn4C3CC3)CC2N)cc1 (trans isomer) | 0.2 (≈ 0.429 µM) | 0.4 (≈ 0.858 µM) | 3.1 (≈ 6.65 µM) | 0.8 (≈ 1.72 µM) | 0.4 (≈ 0.858 µM) | 0.1 (≈ 0.214 µM) | 0.4 (≈ 0.858 µM) | 0.8 (≈ 1.72 µM) | 0.8 (≈ 1.72 µM) | 0.4 (≈ 0.858 µM)
2 | COc1ccc(C2CN(c3nc4c(cc3F)c(=O)c(C(=O)O)cn4C3CC3)CC2N)cc1 (trans isomer) | 0.1 (≈ 0.228 µM) | 0.2 (≈ 0.456 µM) | 1.6 (≈ 3.65 µM) | 0.1 (≈ 0.228 µM) | 0.2 (≈ 0.456 µM) | 0.05 (≈ 0.114 µM) | 0.1 (≈ 0.228 µM) | 0.1 (≈ 0.228 µM) | 0.4 (≈ 0.912 µM) | 0.1 (≈ 0.228 µM)
3 | NCC1CN(c2c(F)cc3c(=O)c(C(=O)O)cn(C4CC4)c3c2F)CC1c1ccc(N)cc1 (stereo not given) | 0.1 (≈ 0.22 µM) | 0.2 (≈ 0.44 µM) | 1.6 (≈ 3.52 µM) | 0.05 (≈ 0.11 µM) | 0.05 (≈ 0.11 µM) | 0.025 (≈ 0.055 µM) | 0.1 (≈ 0.22 µM) | 0.05 (≈ 0.11 µM) | 0.2 (≈ 0.44 µM) | 0.1 (≈ 0.22 µM)
4 | COC(=O)c1ccc(C2CN(c3c(F)cc4c(=O)c(C(=O)O)cn(C5CC5)c4c3F)CC2N)cc1 (stereo not given) | 0.1 (≈ 0.207 µM) | 0.8 (≈ 1.65 µM) | 3.1 (≈ 6.41 µM) | 0.4 (≈ 0.827 µM) | 0.4 (≈ 0.827 µM) | 0.05 (≈ 0.103 µM) | 0.4 (≈ 0.827 µM) | 0.4 (≈ 0.827 µM) | 1.6 (≈ 3.31 µM) | 0.4 (≈ 0.827 µM)
5 | COc1ccccc1C1CN(c2c(F)cc3c(=O)c(C(=O)O)cn(C4CC4)c3c2F)CC1N (trans isomer) | 0.05 (≈ 0.11 µM) | 0.4 (≈ 0.878 µM) | 3.1 (≈ 6.81 µM) | 0.1 (≈ 0.22 µM) | 0.1 (≈ 0.22 µM) | 0.025 (≈ 0.0549 µM) | 0.2 (≈ 0.439 µM) | 0.1 (≈ 0.22 µM) | 0.8 (≈ 1.76 µM) | 0.4 (≈ 0.878 µM)
6 | NCC1CN(c2c(F)c(N)c3c(=O)c(C(=O)O)cn(C4CC4)c3c2F)CC1c1ccc(N)cc1 (trans isomer) | 0.025 (≈ 0.0532 µM) | 0.2 (≈ 0.426 µM) | 0.8 (≈ 1.7 µM) | 0.013 (≈ 0.0277 µM) | 0.025 (≈ 0.0532 µM) | 0.006 (≈ 0.0128 µM) | 0.1 (≈ 0.213 µM) | 0.025 (≈ 0.0532 µM) | 0.2 (≈ 0.426 µM) | 0.1 (≈ 0.213 µM)
7 | Nc1c(F)c(N2CC(N)C(c3ccc(O)cc3)C2)c(F)c2c1c(=O)c(C(=O)O)cn2C1CC1 (trans isomer) | 0.05 (≈ 0.11 µM) | 0.05 (≈ 0.11 µM) | 0.8 (≈ 1.75 µM) | 0.05 (≈ 0.11 µM) | 0.05 (≈ 0.11 µM) | 0.013 (≈ 0.0285 µM) | 0.05 (≈ 0.11 µM) | 0.1 (≈ 0.219 µM) | 0.1 (≈ 0.219 µM) | 0.05 (≈ 0.11 µM)
8 | CN(C)c1ccc(C2CN(c3nc4c(cc3F)c(=O)c(C(=O)O)cn4C3CC3)CC2N)cc1 (trans isomer) | 0.05 (≈ 0.111 µM) | 0.4 (≈ 0.886 µM) | 3.1 (≈ 6.87 µM) | 0.2 (≈ 0.443 µM) | 0.2 (≈ 0.443 µM) | 0.025 (≈ 0.0554 µM) | 0.2 (≈ 0.443 µM) | 0.2 (≈ 0.443 µM) | 0.4 (≈ 0.886 µM) | 0.2 (≈ 0.443 µM)
9 | NCc1cccc(C2CN(c3nc4c(cc3F)c(=O)c(C(=O)O)cn4C3CC3)CC2N)c1 (trans isomer) | 3.1 (≈ 7.09 µM) | 0.8 (≈ 1.83 µM) | 3.1 (≈ 7.09 µM) | 0.2 (≈ 0.457 µM) | 0.8 (≈ 1.83 µM) | 0.4 (≈ 0.914 µM) | 0.8 (≈ 1.83 µM) | 0.2 (≈ 0.457 µM) | 1.6 (≈ 3.66 µM) | 0.8 (≈ 1.83 µM)
10 | Nc1c(F)c(N2CC(N)C(c3ccc(F)cc3)C2)c(F)c2c1c(=O)c(C(=O)O)cn2C1CC1 (trans isomer) | 0.025 (≈ 0.0545 µM) | 0.1 (≈ 0.218 µM) | 1.6 (≈ 3.49 µM) | 0.1 (≈ 0.218 µM) | 0.1 (≈ 0.218 µM) | 0.013 (≈ 0.0284 µM) | 0.1 (≈ 0.218 µM) | 0.1 (≈ 0.218 µM) | 0.2 (≈ 0.436 µM) | 0.1 (≈ 0.218 µM)
11 | NC1CN(c2nc3c(cc2F)c(=O)c(C(=O)O)cn3C2CC2)CC1c1ccc(Cl)c(Cl)c1 (trans isomer) | 0.1 (≈ 0.21 µM) | 0.4 (≈ 0.838 µM) | 3.1 (≈ 6.49 µM) | 0.2 (≈ 0.419 µM) | 0.2 (≈ 0.419 µM) | 0.05 (≈ 0.105 µM) | 0.4 (≈ 0.838 µM) | 0.4 (≈ 0.838 µM) | 0.8 (≈ 1.68 µM) | 0.4 (≈ 0.838 µM)
12 | NCC1CN(c2c(F)c(N)c3c(=O)c(C(=O)O)cn(C4CC4)c3c2F)CC1c1ccccc1 (trans isomer) | 0.006 (≈ 0.0132 µM) | 0.05 (≈ 0.11 µM) | 0.8 (≈ 1.76 µM) | 0.003 (≈ 0.0066 µM) | 0.013 (≈ 0.0286 µM) | 0.003 (≈ 0.0066 µM) | 0.025 (≈ 0.055 µM) | 0.006 (≈ 0.0132 µM) | 0.1 (≈ 0.22 µM) | 0.05 (≈ 0.11 µM)
13 | NCC1CN(c2nc3c(cc2F)c(=O)c(C(=O)O)cn3C2CC2)CC1c1ccc(N)cc1 (cis isomer) | 0.2 (≈ 0.457 µM) | 0.4 (≈ 0.914 µM) | 1.6 (≈ 3.66 µM) | 0.05 (≈ 0.114 µM) | 0.1 (≈ 0.229 µM) | 0.025 (≈ 0.0571 µM) | 0.2 (≈ 0.457 µM) | 0.05 (≈ 0.114 µM) | 0.8 (≈ 1.83 µM) | 0.2 (≈ 0.457 µM)
14 | NCc1cccc(C2CN(c3nc4c(cc3F)c(=O)c(C(=O)O)cn4C3CC3)CC2CN)c1 (trans isomer) | 3.1 (≈ 6.87 µM) | 3.1 (≈ 6.87 µM) | 12.5 (≈ 27.7 µM) | 0.8 (≈ 1.77 µM) | 1.6 (≈ 3.54 µM) | 0.8 (≈ 1.77 µM) | 3.1 (≈ 6.87 µM) | 0.2 (≈ 0.443 µM) | 6.3 (≈ 14 µM) | 3.1 (≈ 6.87 µM)
